{
  "source": "paper PMC12350853",
  "about": "(Discover Nano, 2025)",
  "key": {"heart": {"system": "heart", "assay": "Heart histopathology and semi-quantitative damage score", "type": "in vivo, rat", "conditions": "for heart histopathological findings: H&E", "method_in_brief": "(§1)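 Fifty male adult Wistar rats were split into five groups (23–24 °C, 12 h light/dark). Test compound, free or loaded in Fe–Co MOF, was given at 0.4 or 0.8 mg/kg i.v., ten injections at 72 h intervals. Rats were euthanised with pentobarbital sodium 200 mg/kg. H&E sections were scored 1 (normal) to 4 (severe) against organ-specific lesion criteria, blinded, by two specialists.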"}, "[1]": {"conditions": "cited from earlier work"}, "male adult Wistar rats": {"system": "male adult Wistar rats", "assay": "Serum biochemical parameters after repeated intravenous injection", "type": "in vivo, rat", "conditions": "ten injections at 72-hour intervals, vs control", "method_in_brief": "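Male adult Wistar rats (five groups, ten per group) received free or Fe–Co MOF-loaded test compound i.v. at 0.4 or 0.8 mg/kg, ten injections every 72 h. Retro-orbital blood was centrifuged immediately at 5,000 rpm for 10 min. AST, ALT, BUN and creatinine were run on an autoanalyzer with commercial kits. Results are mean ± SD, tested by ANOVA with post hoc comparison against control.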"}, "liver [2]": {"system": "liver", "assay": "Liver histopathology and semi-quantitative damage score", "type": "in vivo, rat", "method_in_brief": "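Male Wistar rats received free or Fe–Co MOF-loaded test compound at 0.4 or 0.8 mg/kg i.v., ten doses 72 h apart. Fixed liver was ethanol-dehydrated, xylene-cleared, paraffin-embedded, microtome-sectioned and H&E-stained. Two specialists scored blindly on a 1–4 scale, and also rated pyknotic nuclei, inflammatory infiltration, bleeding and necrosis each 0–3. Results are mean ± SD.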"}, "liver [3]": {"system": "liver", "assay": "Liver MDA level", "type": "in vivo, rat", "conditions": "dose not given", "method_in_brief": "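After ten i.v. injections 72 h apart of free or Fe–Co MOF-loaded test compound (0.4 or 0.8 mg/kg) in male Wistar rats, liver malondialdehyde was measured by a modified literature method. Assays were repeated three times. Results are mean ± SD, compared by ANOVA with post hoc test.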"}, "testis": {"system": "testis", "assay": "Testis histopathology and semi-quantitative damage score", "type": "in vivo, rat", "conditions": "for Testis damage score (TDS): scale 1 normal to 4 severe, mean ± SD", "method_in_brief": "as §1"}, "kidney": {"system": "kidney", "assay": "Kidney histopathology and semi-quantitative damage score", "type": "in vivo, rat", "conditions": "for kidney histopathological findings: Masson trichrome", "method_in_brief": "as §1"}, "[4]": {"conditions": "0.4 mg/kg i.v., scale 1 normal to 4 severe, mean ± SD"}},
  "note": "Entries after “also recorded” stand apart in the source; their conditions may differ.",
  "data": [
    {"smiles": "CC(C)C[C@H](NC(=O)[C@H](CCc1ccccc1)NC(=O)CN1CCOCC1)C(=O)N[C@@H](Cc1ccccc1)C(=O)N[C@@H](CC(C)C)C(=O)[C@@]1(C)CO1", "note": "[CFZ, Carfilzomib]", "values": [
      {"measurement": "heart histopathological findings", "setting": "heart; 0.4 mg/kg i.v.", "value": "mild inflammatory cell infiltration"},
      {"measurement": "Heart damage score (HDS)", "setting": "heart; [4]", "value": "1.25 ± 0.46"},
      {"measurement": "heart histopathological findings", "setting": "heart; 0.8 mg/kg i.v., listed as free Carfilzomib", "value": "inflammatory cell infiltration, bleeding, and necrosis; also recorded: severe necrosis"},
      {"measurement": "cardiotoxicity by histopathological data", "setting": "heart; overall statement", "value": "severe cardiotoxicity"},
      {"measurement": "half-life", "setting": "[1]", "value": "~ 30 min"},
      {"measurement": "serum creatinine levels", "setting": "male adult Wistar rats; 0.4 mg/kg i.v.", "value": "elevation was not observed"},
      {"measurement": "ALT levels", "setting": "male adult Wistar rats; 0.8 mg/kg i.v.", "value": "significantly increased"},
      {"measurement": "serum AST levels", "setting": "male adult Wistar rats; 0.8 mg/kg i.v.", "value": "Significant elevation"},
      {"measurement": "serum BUN levels", "setting": "male adult Wistar rats; 0.8 mg/kg i.v.", "value": "no significant effect"},
      {"measurement": "serum creatinine levels", "setting": "male adult Wistar rats; 0.8 mg/kg i.v.", "value": "higher serum creatinine levels"},
      {"measurement": "liver histopathological findings", "setting": "liver [2]; 0.4 mg/kg i.v.", "value": "normal liver appearance"},
      {"measurement": "Liver damage score (LDS)", "setting": "liver [2]; [4]", "value": "1.6 ± 0.51"},
      {"measurement": "liver histopathological findings", "setting": "liver [2]; 0.8 mg/kg i.v.", "value": "necrosis, inflammatory cell accumulation, and disarray of hepatic cords"},
      {"measurement": "liver lipid peroxidation", "setting": "liver [3]", "value": "significant increase"},
      {"measurement": "testis histopathological findings", "setting": "testis; 0.4 mg/kg i.v.", "value": "no evidence of inflammation, necrosis, or cellular infiltrates"},
      {"measurement": "Testis damage score (TDS)", "setting": "testis; 0.4 mg/kg i.v.", "value": "1.2 ± 0.4"},
      {"measurement": "testis histopathological findings", "setting": "testis; 0.8 mg/kg i.v.", "value": "multinucleated giant Sertoli cells"},
      {"measurement": "Testis damage score (TDS)", "setting": "testis; 0.8 mg/kg i.v.", "value": "1.42 ± 0.53"},
      {"measurement": "kidney histopathological findings", "setting": "kidney; 0.4 mg/kg i.v.", "value": "normal proximal and distal tubules with normal-sized nuclei"},
      {"measurement": "Renal damage score (RDS)", "setting": "kidney; [4]", "value": "1.5 ± 0.75"},
      {"measurement": "kidney histopathological findings", "setting": "kidney; 0.8 mg/kg i.v.", "value": "glomerulosclerosis characterized by swollen lining epithelium and narrowing of the proximal tubule lumen"}
    ]}
  ]
}
